The values that follow come from ChEMBL document CHEMBL4251734, “Study on Liposomal Encapsulation of New Bodipy Sensitizers for Photodynamic Therapy” (ACS Med Chem Lett, 2018).

As a reminder, the IC50 is the midpoint of a concentration-inhibition curve.

Molecules are shown by their SMILES. Activity calls are given as the source filed them. The calls are words filed in the database; no cut-off is given here.

Data set [1] in a line: Dark toxicity in human SKOV3 cells assessed as cell death at 0.1 to 1 uM incubated for 6 hrs using liposome-encapsulated compound by MTT assay. The class given is cell-based. The settings on record: sk-ov-3, 6 h. Summed up:
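Liposomes of egg phosphatidylcholine, DOPE and photosensitizer at mole ratio 70:25:5. The PS content of the liposomes was estimated from absorbance after dissolving them in DMSO, read against standard curves of each pure PS in DMSO. Treated SK-OV-3 plates were kept shielded from all light, including stray light, as the dark control. Viability was read by MTT. Triplicate.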
For orientation: Formazan colour is commonly taken as a measure of viable cells.

Data set [2] relates to SK-OV-3. Kind of data set: Photocytotoxicity in human SKOV3 cells assessed as cell death at 0.1 to 1 uM incubated for 6 hrs followed by PDT-1200 light irradiation at 20 J/cm2 measured after 16 hrs by MTT assay. Format: functional, cell-based. In short, it runs like this:
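Free photosensitizer, not encapsulated in liposomes, was added to SK-OV-3 cells. The cells were then exposed to light at 20 J cm^-2, a dose chosen from a preliminary light-dose series. A dark plate served as the control. Viability was read by MTT, and IC50 was taken as the PS concentration killing 50% of cells. Each light treatment was done in triplicate.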

Data set [3] deals with SK-OV-3. The data set can be described thus: Photocytotoxicity in human SKOV3 cells assessed as cell death incubated for 6 hrs followed by PDT-1200 light irradiation at 20 J/cm2 measured after 16 hrs using liposome-encapsulated compound by MTT assay. The class given is functional, cell-based. The following applies: SK-OV-3, light or radiation study. In short, it runs like this: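 Photosensitizer was loaded into egg phosphatidylcholine/DOPE liposomes (mole ratio EPC:DOPE:PS 70:25:5). Loaded PS was quantified by absorbance in DMSO against standard curves. SK-OV-3 cells were treated and irradiated at 20 J cm^-2, with a dark plate as the control. Viability was read by MTT. IC50 was taken as the PS concentration killing 50% of cells. Triplicate.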

In the case of `CC1=C(I)C(/C=C/c2ccccc2OCc2ccccn2)=[N+]2C1=C(c1ccc([N+](=O)[O-])cc1)c1c(C)c(I)c(/C=C/c3ccccc3OCc3ccccn3)n1[B-]2(F)F`, the Activity entry in data set [1] is reported as “Non-Toxic”. In addition, in the data set on SK-OV-3 [2], the result was inactive. Also, the IC50 in the data set with SK-OV-3 [3] was 650 nM.
For `COc1ccc(/C=C/C2=[N+]3C(=C(c4ccc([N+](=O)[O-])cc4)c4c(C)c(I)c(/C=C/c5ccc(OC)c(OC)c5)n4[B-]3(F)F)C(C)=C2I)cc1OC`, in that order: “Non-Toxic”, “inactive” and 350 nM.
For the compound `C=Cc1c(C)c2cc3nc(c(CC(=O)O)c4[nH]c(cc5nc(cc1[nH]2)C(C)=C5CC)c(C)c4C(=O)O)[C@@H](CCC(=O)O)[C@@H]3C` [CHLORIN E6], in the data set on SK-OV-3 [3], the IC50 was 390 nM.
As for `COc1cc(/C=C/C2=[N+]3C(=C(c4ccc([N+](=O)[O-])cc4)c4c(C)c(I)c(/C=C/c5cc(OC)c(OC)cc5[N+](=O)[O-])n4[B-]3(F)F)C(C)=C2I)c([N+](=O)[O-])cc1OC`, in data set [1], the Activity result is given as “Non-Toxic”. The outcome in the data set on SK-OV-3 [2] was inactive. Also, the IC50 in the data set with SK-OV-3 [3] was 860 nM.
For the compound `COc1ccc(/C=C/C2=[N+]3C(=C(c4ccccc4)c4c(C)c(I)c(/C=C/c5ccc(OC)c(OC)c5)n4[B-]3(F)F)C(C)=C2I)cc1OC`, the Activity entry in data set [1] is reported as “Non-Toxic”. For the same compound, in the data set on SK-OV-3 [2], the result was inactive. Also, the IC50 in the data set on SK-OV-3 [3] is 880 nM.
